Screening results deposited in PubChem BioAssay by The Scripps Research Institute Molecular Screening Center.
A selection: hits, their analogues and other compounds. The true share with any hit is near 1.2%.
ZTA counter – counter-screen for EBNA-1 inhibitors: inhibitors of Epstein-Barr virus ZTA. AID 2234. ZTA-DNA binding, fluorescence polarization. P03206. inhibition, % at 11 µM. hit rate 0.15% among 320,000; in the data active = inhibition above about 33%
Target sequence (P03206 whole entry, looked up): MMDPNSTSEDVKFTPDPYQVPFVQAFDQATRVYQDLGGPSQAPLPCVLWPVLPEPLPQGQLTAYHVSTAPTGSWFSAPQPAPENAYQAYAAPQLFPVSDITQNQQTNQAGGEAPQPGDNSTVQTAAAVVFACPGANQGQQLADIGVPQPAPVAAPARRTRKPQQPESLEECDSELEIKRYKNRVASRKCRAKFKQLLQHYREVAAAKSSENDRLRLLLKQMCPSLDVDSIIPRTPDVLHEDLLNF
HCV core dimer – HCV core protein dimerization inhibition. TR-FRET GST/Flag-core106 dimerization, 1536-well. inhibition, % at 5 µM. hit rate 0.33% among 300,000. AID 1899;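 active = inhibition above the mean of all tested compounds plus 3 SD, set per screening campaign, cut at about 45% in these data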
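System: GST-tagged and Flag-tagged HCV core protein residues 1-106 / Input: core106 proteins, GST 13.5 nM and Flag 17 nM / Buffer or medium: KF-containing HEPES buffer, pH 7.45, DTT, CHAPS, BSA / Probe or stimulus: Eu-anti-GST and XL665-anti-Flag labelled anti-tag antibodies / Schedule: 4 h, 22.5 °C incubation / Technique: TR-FRET 671 and 617 nm emission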
HCV NS3 hel inh – HCV NS3 helicase inhibition; NS3 helicase DNA unwinding, Cy5 molecular beacon fluorescence; inhibition, % at 10.9 µM; hit rate 0.56% among 290,000;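 active = inhibition above the mean of all tested compounds plus 3 SD, set per campaign, cut at about 35% in these data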
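Test system: hepatitis C virus NS3 helicase domain fragment enzyme. Also added: annealed dual-labelled DNA beacon duplex, ATP-started. Timing: 60 min unwinding reaction at 25 °C after ATP addition. Technique: Cy5 fluorescence. Measure: % inhibition of unwinding.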
EBNA-1 inh – blocks EBNA-1 binding to DNA. EBNA-1 DNA binding, fluorescence polarization. inhibition, % at 14.8 µM. hit rate 0.34% among 300,000; in the data active = inhibition above about 28%
EBNA-1 confirm – EBNA-1 (EBV) inhibition, confirmation. shares compounds with EBNA-1 inh. Recombinant EBNA-1 DBD, Cy5-DNA fluorescence polarization. inhibition, % at 14.8 µM. hit rate 35% among 830;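 active = mean inhibition across replicates above a set limit taken from the earlier primary screen, cut at about 28% in these data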
ZTA DNA inh trip – blocks Epstein-Barr virus ZTA in triplicate, EBNA-1 counter-screen; shares compounds with EBNA-1 inh; Zta-ZRE DNA binding, Cy5 fluorescence polarization; inhibition, % at 11.1 µM; 830 tested, under 10 active; AID 2328;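 active = mean inhibition over triplicates above a set limit taken from the primary EBNA-1 screen, cut at about 37% in these data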;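 also: purified full length Zta protein with Cy5 labeled ZRE DNA probe; inhibitors lower polarization by freeing the labeled DNA probe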
Of the large screens only hits and unclear results are named; the others gave an inactive call (follow-up assays come after a bar, where shown).

CCc1ccc(NC(=O)CCC(=O)Nc2nnc(C(C)C)s2)cc1	EBNA-1 inh 40.1 | EBNA-1 confirm inactive | ZTA DNA inh trip inactive
CCNc1ccc(C(=O)OC(C(=O)NC(N)=O)C(C)C)cc1[N+](=O)[O-] (stereo not drawn)	EBNA-1 inh 32.7 | EBNA-1 confirm inactive | ZTA DNA inh trip inactive
CCOc1ccc(N2C(=O)CC(NC3CCN(C(=O)c4cccc(Cl)c4)CC3)C2=O)cc1 (stereo not drawn)	EBNA-1 inh 50 | EBNA-1 confirm inactive | ZTA DNA inh trip inactive
N#C/C(=C\c1cn(CCOc2ccccc2F)c2ccccc12)C(=O)NCc1cccs1	EBNA-1 inh 124.1 | EBNA-1 confirm inactive | ZTA DNA inh trip inactive
NC(=S)N/N=C/c1ccc(/C=N/NC(N)=S)cc1	EBNA-1 inh 67.9 | EBNA-1 confirm 34.4 | ZTA DNA inh trip inactive
CCCOc1cccc(-c2nnc(N)s2)c1	EBNA-1 inh 33.3 | EBNA-1 confirm inactive | ZTA DNA inh trip inactive
COc1ccc(/C(C)=N/NC(=O)c2ccncc2)cc1	none
Cc1cc2cc(CNC(=O)c3ccc(S(=O)(=O)N4CCCC4)cc3)ccc2n1C	EBNA-1 inh 33.1 | EBNA-1 confirm inactive | ZTA DNA inh trip inactive
O=C(Nc1ccc(N2CCCC2)cc1)c1cccc(-c2cc3ccccc3oc2=O)c1	none
Cc1cccc(NC(=O)CSc2ccc(-c3cccs3)nn2)c1C	EBNA-1 inh 28.8 | EBNA-1 confirm inactive | ZTA DNA inh trip inactive
Cc1ccc(/C=N/NC(=O)c2ccncc2)cc1	none
Cc1ccc2[nH]c(CN3CCC(CO)(CC4CCCCO4)CC3)c(C)c2c1 (stereo not drawn)	none
Cc1sc2nc(SCC(=O)NCc3ccco3)n(Cc3ccccc3)c(=O)c2c1C	none
Cc1ccc(S(=O)(=O)NCc2ccc(C(=O)NC3CCC(O)CC3)cc2)cc1C (stereo not drawn)	none (no result: HCV core dimer, HCV NS3 hel inh, EBNA-1 inh)
O=c1cc(-c2ccccc2Cl)oc2ccc([N+](=O)[O-])c(O)c12	none
CN(C)c1ccc(C(C(=O)NCC2CCCO2)N(Cc2ccccc2)C(=O)c2snc(C(N)=O)c2N)cc1 (stereo not drawn)	none
O=C(COC(=O)/C=C/c1ccc(Cl)cc1Cl)Nc1ccc2c(c1)OCCO2	none
CNC(=O)c1ccsc1NC(=O)C1CCCN1S(=O)(=O)c1cccs1 (stereo not drawn)	none (no result: HCV NS3 hel inh)
COc1ccc(O)c(/C=N/NC(=O)CCC(=O)Nc2ccc(C)cc2)c1	EBNA-1 inh 50 | EBNA-1 confirm inactive | ZTA DNA inh trip inactive
CSc1ccc(-c2nc(CN3CCCCC3c3cccnc3)c(C)o2)cc1 (stereo not drawn)	none
Cc1ccc(NC(=O)CCCN2C(=O)c3cccc4cccc(c34)C2=O)cc1	EBNA-1 inh 55.4 | EBNA-1 confirm inactive | ZTA DNA inh trip inactive
CC(C)[C@H](NC(=O)Cc1ccccc1)C(=O)OCc1cc(=O)n2c(n1)sc1ccccc12	none
COc1ccc(S(=O)(=O)N2CCOCC2)cc1NC(=O)c1ccccc1-c1ccc(C(F)(F)F)cc1	EBNA-1 inh 32 | EBNA-1 confirm 37 | ZTA DNA inh trip inactive
Cc1cc(C)c2cc(C#N)c(N3CCCN(S(=O)(=O)c4ccccc4)CC3)nc2c1	none
Cc1nc(SCC(=O)NCc2ccco2)c2c(C)c(C)sc2n1	none
COc1ccccc1NC(=S)N1CCc2cc(OC)c(OC)cc2C1	none
CC1(C)CC(=O)C(C(c2ccc(F)cc2)C2C(=O)CC(C)(C)CC2=O)C(=O)C1	none
O=C(NCC1OCCc2ccccc21)c1ccc(NC(=O)c2ccc(Cl)cc2Cl)cc1 (stereo not drawn)	EBNA-1 inh 70.4 | EBNA-1 confirm 46.6 | ZTA DNA inh trip inactive
O=C(Cc1ccc(-n2cccc2)cc1)NCc1cccs1	EBNA-1 inh 32.5 | EBNA-1 confirm inactive | ZTA DNA inh trip inactive
Cc1ccc(C(=O)NC(=S)Nc2ccc(-c3ccc(CO)o3)cc2)cc1	none
COc1cc(NC(=O)COC(=O)/C=C/c2ccc(Cl)cc2Cl)cc(OC)c1	EBNA-1 inh 53.4 | EBNA-1 confirm 59.2 | ZTA DNA inh trip inactive
COc1ccc(C(=O)Nc2nnc(-c3ccc(F)cc3)s2)c(OC)c1	none (no result: ZTA counter, HCV core dimer, EBNA-1 inh)
Nc1cc2c(cc1O)CCCC2	none
Cc1csc(NC(=O)CSc2nc3sc(C)c(C)c3c(=O)[nH]2)n1	EBNA-1 inh 53 | EBNA-1 confirm inactive | ZTA DNA inh trip inactive
O=C(Nc1cccc(C(F)(F)F)c1)c1ccc2nc(-c3ccco3)c(-c3ccco3)nc2c1	HCV core dimer 74.0, EBNA-1 inh 68.0 | EBNA-1 confirm inactive | ZTA DNA inh trip inactive
Cc1cccc(N(C(=O)c2snc(C(N)=O)c2N)C(C(=O)NCC2CCCO2)c2ccc(N(C)C)cc2)c1C (stereo not drawn)	EBNA-1 inh 40 | EBNA-1 confirm 97 | ZTA DNA inh trip inactive
Cc1cc2c(Nc3ccc(C(=O)O)cc3)ncnc2s1	EBNA-1 inh 97.1 | EBNA-1 confirm inactive | ZTA DNA inh trip inactive
CC(=O)N(C(C)=O)N1C(=O)/C(=C/c2ccc(Cl)cc2)SC1=S	none
COC(=O)c1c(NC(=O)c2ccccc2)sc2c1CC(C)(C)OC2	EBNA-1 inh 31.8 | EBNA-1 confirm inactive | ZTA DNA inh trip inactive
CCN1C(=O)c2cccc3c(S(=O)(=O)Nc4ccc(OC)cc4OC)ccc1c23	EBNA-1 inh 32.2 | EBNA-1 confirm inactive | ZTA DNA inh trip inactive
COc1ccc([C@H]2CC(=O)C=C(c3cc4ccccc4s3)C2)cc1OC	none (no result: HCV core dimer, HCV NS3 hel inh, EBNA-1 inh)
COc1cc(/C=N/NC(=O)CSc2n[nH]c(=O)[nH]c2=O)cc(OC)c1O	none
COc1ccc2nc(C)cc(SCC(=O)N/N=C/c3ccc(O)cc3O)c2c1	none
COc1ccccc1C1=CC(=O)CC(C)(C)C1=O	none (no result: HCV core dimer, HCV NS3 hel inh, EBNA-1 inh)
COc1ccc(-n2c(SCc3ccc([N+](=O)[O-])cc3)nnc2-c2ccc(C)cc2)cc1	none
CCC1=NN2C(=N)/C(=C\c3ccc(SCc4ccco4)o3)C(=O)N=C2S1	none
c1ccc(-c2ccc(C3=Nn4c(nnc4-c4cc(-c5ccccc5)n[nH]4)SC3)cc2)cc1	EBNA-1 inh 33.1 | EBNA-1 confirm 52.4 | ZTA DNA inh trip inactive
CCOC(=O)c1oc2cc(O)cc(O)c2c(=O)c1OCc1ccccc1	none (no result: HCV NS3 hel inh)
Cc1cc(=O)oc2c3c(cc(OCC(=O)N4CCC[C@H]4C(=O)O)c12)OC(C)(C)CC3	EBNA-1 inh 174.4 | EBNA-1 confirm inactive | ZTA DNA inh trip inactive
COc1ccc(-n2c(SCC(=O)NCCCN3CCCC3=O)nnc2C(C)N2CCCCC2)cc1 (stereo not drawn)	EBNA-1 inh 41.0 | EBNA-1 confirm inactive | ZTA DNA inh trip inactive
Cc1cc(C)c2[nH]c(C)c(CN3CCCCCC3)c(=O)c2c1	none
COc1cc2[nH]c(=O)n(Cc3ccccc3Cl)c(=O)c2cc1OC	EBNA-1 inh 39 | EBNA-1 confirm inactive | ZTA DNA inh trip inactive
CCn1c(CSc2nnc3ccccn23)nc2cc(C(=O)O)ccc21	EBNA-1 inh 44.8 | EBNA-1 confirm 44.4 | ZTA DNA inh trip 82.4
FC(F)(F)c1cc(-c2cccs2)nc2cc(-c3ccccc3)nn12	none
